The values below come from ChEMBL document CHEMBL1275592, “AmpN-AmpG operon is essential for expression of L1 and L2 beta-lactamases in Stenotrophomonas maltophilia” (2010).

Format in all cases: functional
Experiment [1] deals with Stenotrophomonas maltophilia. As to the kind of experiment: Antimicrobial activity against ampN deficient Stenotrophomonas maltophilia KJ by agar dilution method. Put shortly: (§1)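 MICs were determined in triplicate by standard 2-fold serial agar dilution, following CLSI guidelines.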
In general terms: Agar dilution tests growth on a series of plates holding different concentrations.

Experiment [2] relates to Stenotrophomonas maltophilia. As to the kind of experiment: Antimicrobial activity against Stenotrophomonas maltophilia KJ by agar dilution method. Summed up: as §1
Experiment [3] deals with Stenotrophomonas maltophilia. As to the kind of experiment: Antimicrobial activity against Stenotrophomonas maltophilia KJN1 harboring ampN with xylE-Gmomega cassette insertion by agar dilution method. Summed up: as §1
Experiment [4] relates to Stenotrophomonas maltophilia. As to the kind of experiment: Antimicrobial activity against Stenotrophomonas maltophilia KJN2 harboring ampN with xylE-Gmomega cassette insertion by agar dilution method. Summed up: as §1
Experiment [5] concerns Stenotrophomonas maltophilia. In words: Antimicrobial activity against Stenotrophomonas maltophilia KJG harboring ampG with xylE-Gmomega cassette insertion by agar dilution method. Summed up: as §1
In experiment [6] the test system is Stenotrophomonas maltophilia. As to the kind of experiment: Antimicrobial activity against ampN deficient Stenotrophomonas maltophilia KJ harboring ampG with xylE-Gmomega cassette insertion by agar dilution method. Summed up: as §1
Experiment [7] deals with Stenotrophomonas maltophilia. In words: Antimicrobial activity against Stenotrophomonas maltophilia KJ harboring pRK415 plasmid by agar dilution method. Put shortly:
as §1

In experiment [8] the test system is Stenotrophomonas maltophilia. As to the kind of experiment: Antimicrobial activity against Stenotrophomonas maltophilia KJ harboring pRK-NG plasmid by agar dilution method. Put shortly:
as §1

The test system of experiment [9] is Stenotrophomonas maltophilia. In words: Antimicrobial activity against Stenotrophomonas maltophilia KJN2 harboring pRK415 plasmid and ampN with xylE-Gmomega cassette insertion by agar dilution method. Summed up:
as §1

In experiment [10] the test system is Stenotrophomonas maltophilia. In words: Antimicrobial activity against Stenotrophomonas maltophilia KJN2 harboring pRK-G plasmid and ampN with xylE-Gmomega cassette insertion by agar dilution method. Put shortly: as §1
Experiment [11] deals with Stenotrophomonas maltophilia. In words: Antimicrobial activity against Stenotrophomonas maltophilia KJN2 harboring pRK-NG plasmid and ampN with xylE-Gmomega cassette insertion by agar dilution method. Put shortly: as §1
Experiment [12] relates to Stenotrophomonas maltophilia. As to the kind of experiment: Antimicrobial activity against Stenotrophomonas maltophilia KJN2 harboring pRK-EcG plasmid and ampN with xylE-Gmomega cassette insertion by agar dilution method. Put shortly: as §1

≈ marks a conversion by molar mass, not a printed value.

In general, MIC refers to the lowest concentration found to suppress growth. A high value points to a need for much substance. On to `CC1(C)S[C@@H]2[C@H](NC(=O)C(C(=O)O)c3ccccc3)C(=O)N2[C@H]1C(=O)O` (some centres undefined) [CARBENICILLIN], for which the MIC in experiment [1] was 4 µg/mL (≈ 10.6 µM); in experiment [2] it was 1020 µg/mL (≈ 2710 µM); in [3] it was 8 µg/mL (≈ 21.1 µM); in experiment [4] it was 2 µg/mL (≈ 5.29 µM); in [5] it was 2 µg/mL (≈ 5.29 µM); in [6] it was 2 µg/mL (≈ 5.29 µM). Moreover, the MIC in experiment [7] came out at 1020 µg/mL (≈ 2710 µM); in experiment [8], 1020 µg/mL (≈ 2710 µM); in experiment [9], 4 µg/mL (≈ 10.6 µM); in experiment [10], 4 µg/mL (≈ 10.6 µM); in experiment [11], 1020 µg/mL (≈ 2710 µM); in experiment [12], 512 µg/mL (≈ 1350 µM).

Take `C[C@H]1[C@H](NC(=O)/C(=N\OC(C)(C)C(=O)O)c2csc(N)n2)C(=O)N1S(=O)(=O)O` [AZTREONAM]: the MIC in experiment [1] was 32 µg/mL (≈ 73.5 µM); in [2] it was > 1020 µg/mL; in [3] it was 32 µg/mL (≈ 73.5 µM); in [4], 16 µg/mL (≈ 36.7 µM); in [5], 16 µg/mL (≈ 36.7 µM); in [6], 16 µg/mL (≈ 36.7 µM). Further, the MIC in experiment [7] is > 1020 µg/mL; in experiment [8] it was > 1020 µg/mL; in experiment [9] it was 16 µg/mL (≈ 36.7 µM); in experiment [10] it was 32 µg/mL (≈ 73.5 µM); in experiment [11], > 1020 µg/mL; in experiment [12] it was > 1020 µg/mL.
